Measured values taken from paper PMC7490575 (Molecular Diversity, 2020).

Tests used:
[1] = system: A/Puerto Rico/8/34 (H1N1) influenza virus; assay: Cell protection assay, influenza virus in MDCK cells; format: cell-based, influenza virus A/PR/8/34 (H1N1)
Coxsackie B3 virus = assay: Cell protection assay, Coxsackie B3 virus in Vero cells; format: cell-based, coxsackievirus B3
Procedure, shortened: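 Confluent Vero monolayers given test compound, infected with Coxsackie B3 (m.o.i. 0.01), held 48 h at 36 °C, 5% CO2. Viability read by MTT (OD 540 nm) against virus-only wells; IC50 is 50% cell protection. […] SI = CC50/IC50.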

Row | Compound | antiviral activity against influenza virus A/PR/8/34 (H1N1), in words [1] | antiviral activity against Coxsackie B3 virus, in words (Coxsackie B3 virus)
1 | O=c1[nH]c(=O)n(CCCc2cn([C@@H]3O[C@H](CO)[C@@H](O)[C@H]3O)nn2)c2ccccc12 [Compound 4h, N1-{[1-(β-D-ribofuranosyl)-1H-1,2,3-triazol-4-yl]propyl}-2,4(1H,3H)-quinazolinedione] | antiviral activity was demonstrated | 
2 | NC(=O)c1ncn([C@@H]2O[C@H](CO)[C@@H](O)[C@H]2O)n1 [Ribavirin, 1-β-D-ribofuranosyl-1,2,4-triazole-3-carboxamide] |  | inactive
3 | Cc1[nH]c(=O)[nH]c(=O)c1CCCc1cn([C@@H]2O[C@H](CO)[C@@H](O)[C@H]2O)nn1 [Compound 8n, 6-Methyl-5-{[1-(β-D-ribofuranosyl)-1H-1,2,3-triazol-4-yl]propyl}-2,4(1H,3H)-pyrimidine-dione] | antiviral activity was demonstrated | 
4 | Cc1[nH]c(=O)[nH]c(=O)c1CCCCc1cn([C@@H]2O[C@H](CO)[C@@H](O)[C@H]2O)nn1 [Compound 8o, 6-Methyl-5-{[1-(β-D-ribofuranosyl)-1H-1,2,3-triazol-4-yl]butyl}-2,4(1H,3H)-pyrimidinedione] | completely inactive | 
5 | Cc1[nH]c(=O)[nH]c(=O)c1Cc1cn([C@@H]2O[C@H](CO)[C@@H](O)[C@H]2O)nn1 [Compound 8m, 6-Methyl-5-{[1-(β-D-ribofuranosyl)-1H-1,2,3-triazol-4-yl]methyl}-2,4(1H,3H)-pyrimidinedione] | antiviral activity was demonstrated | 
